Converted amounts (≈) assume the structure as drawn. “Also recorded” adds a separate entry of the source. Read-outs that look alike come from different tables or passages of the source. Non-standard residues stand in square brackets, D forms with d. Residues, ends and D or L forms follow the SMILES beside them. Dip = N[C@H](C(=O)O)C(c1ccccc1)c1ccccc1
How the values were obtained:
[1] = test system: human red blood cells (hRBC); experiment: Hemolytic activity; type: cell-based; conditions: concentration at which 50% hemolysis was observed
[2] = test system: MRSA (ATCC BAA-1556); type: cell-based, Methicillin-resistant staphylococcus aureus
[3] = test system: E. coli (ATCC BAA-2452); type: cell-based, Escherichia coli
[4] = test system: A. fumigatus (Af-293); experiment: microbe, parasite or virus in culture; type: cell-based, Aspergillus fumigatus; conditions: for MIC: Aspergillus fumigatus
[5] = test system: C. albicans (ATCC 60193); experiment: microbe, parasite or virus in culture; type: cell-based; conditions: ATCC 60193
[6] = test system: MRSA (ATCC BAA-1556) biofilm; experiment: Antibiofilm activity, XTT assay; type: cell-based, Methicillin-resistant staphylococcus aureus
Summary of the method: (§1)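 Bacterial suspensions at 5×10^5 CFU/mL in MH broth were grown 24 h at 37 °C to form biofilms, then washed twice with PBS. […] Biofilms were rewashed, then given XTT plus phenazine methosulfate for 1 h in the dark at 37 °C, and A492 was read. Percentage decrease versus untreated wells; triplicate, run twice.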

[7] = test system: E. coli (ATCC BAA-2452) biofilm; experiment: Antibiofilm activity, XTT assay; type: cell-based, Escherichia coli
Summary of the method: as §1

[8] = test system: A. fumigatus (Af-293) biofilm; experiment: Antibiofilm activity, XTT assay; type: cell-based, Aspergillus fumigatus
Summary of the method: (§2)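 Fungal biofilms came from suspensions at 2×10^7 CFU/mL in RPMI medium grown 24 h at 35 °C, then washed twice with PBS. […] After washing, XTT with phenazine methosulfate was added for 1 h in the dark at 37 °C, and absorbance was read at 492 nm. Percentage decrease versus untreated wells; triplicate, replicated twice.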

[9] = test system: C. albicans (ATCC 60193) biofilm; experiment: Antibiofilm activity, XTT assay; type: cell-based
Summary of the method: as §2

[10] = test system: MRSA (ATCC BAA-1556); experiment: Kill kinetics assay; type: cell-based, Methicillin-resistant staphylococcus aureus
[11] = test system: E. coli (ATCC BAA-2452); experiment: Kill kinetics assay; type: cell-based, Escherichia coli
[12] = test system: A. fumigatus (Af-293); experiment: Kill kinetics assay; type: cell-based, Aspergillus fumigatus; conditions: for eradication of fungal cells: after 12 h
[13] = test system: C. albicans (ATCC 60193); experiment: Kill kinetics assay; type: cell-based; conditions: after 12 h
[14] = Calcein dye leakage assay; conditions: bacterial mimic liposomes; for calcein dye leakage: 5 μg/mL
Summary of the method: (§3)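 Calcein-loaded LUVs were used: negatively charged ones mimic bacterial membranes and zwitterionic ones mimic mammalian membranes. They were diluted in PBS to a final lipid concentration of 40 μM and mixed 1:1 with test compound at 5, 10, 20, 30 or 50 μg/mL. Fluorescence (ex 490/em 520 nm) was read every 10 min for 100 min. Leakage was expressed relative to background and Triton X-100 lysis (100%); triplicate.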

[15] = Calcein dye leakage assay; conditions: mammalian mimic liposomes; after 100 min; concentration not given
Summary of the method: as §3

[16] = test system: E. coli (ATCC 25922) and E. coli (ATCC BAA-2452); experiment: Resistance development study, repeated exposure; type: cell-based; conditions: E. coli strains; 18 exposures
[17] = test system: Enterococcus faecalis (ATCC 29212)
[18] = test system: Enterococcus faecalis (ATCC 51575), vancomycin resistant
[19] = test system: Staphylococcus pneumoniae (ATCC 700677), multi-drug resistant; conditions: Multi-drug resistant (Penicillin, Tetracycline, and Erythromycin)
[20] = test system: Clostridium difficile (ATCC 700057)
[21] = test system: Clostridium difficile (NAP1/027); conditions: Reduced susceptibility to multiple antibiotics
[22] = test system: Escherichia coli (ATCC BAA-2452), NDM-1
[23] = test system: Acinetobacter baumannii (ATCC BAA1605), ciprofloxacin resistant; conditions: Ciprofloxacin resistant strain
[24] = test system: Pseudomonas aeruginosa (ATCC BAA-1744), imipenem resistant; conditions: Imipenem resistant strain
[25] = test system: human skin fibroblast cell (HeKa); conditions: 24 h, 100 μg/mL
[26] = test system: Gram-negative bacteria; conditions: drug-resistant Gram-negative bacteria, range over strains
[27] = test system: fungi; conditions: range over strains
[28] = in vitro; conditions: human, cell viability
[29] = in vitro; conditions: human
[30] = in vitro; conditions: human, cell viability; remark: listed apart in the source
[31] = in vitro; conditions: human, cell viability; remark: listed apart in the source
[32] = in vitro; conditions: human; remark: listed apart in the source
[33] = test system: A. fumigatus (Af-293); experiment: microbe, parasite or virus in culture; type: cell-based; conditions: Aspergillus fumigatus, read-out: MIC A. fumigatus (Af-293)

N=C(N)NCCC[C@@H]1NC(=O)[C@H](CCCNC(=N)N)NC(=O)[C@H](CCCNC(=N)N)NC(=O)[C@H](C(c2ccccc2)c2ccccc2)NC(=O)[C@H](Cc2c[nH]c3ccccc23)NC(=O)[C@H](C(c2ccccc2)c2ccccc2)NC(=O)[C@H](CCCNC(=N)N)NC1=O [3b, c[Arg-Arg-Arg-Arg-Dip-Trp-Dip]] (cyclo(RRRR[Dip]W[Dip]))
HC50 [1]: 230 µg/mL | MIC CaCl2 [2]: 1.5 µg/mL (≈ 1.19 µM) | MIC Control [2]: 1.5 µg/mL (≈ 1.19 µM) | MIC KCl [2]: 3.1 µg/mL (≈ 2.47 µM) | MIC MgCl2 [2]: 3.1 µg/mL (≈ 2.47 µM) | MIC NH4Cl [2]: 1.5 µg/mL (≈ 1.19 µM) | MIC NaCl [2]: 3.1 µg/mL (≈ 2.47 µM) | MIC NaCl ([3]; ATCC BAA-2452): 25 µg/mL (≈ 19.9 µM) | MIC CaCl2 ([3]; E. coli (ATCC BAA-2452), CaCl2 2 mM): 12.5 µg/mL (≈ 9.94 µM) | MIC KCl ([3]; E. coli (ATCC BAA-2452), KCl […]): 12.5 µg/mL (≈ 9.94 µM) | MIC Control ([3]; E. coli (ATCC BAA-2452), MH media without salt ions or serum): 12.5 µg/mL | MIC MgCl2 ([3]; E. coli (ATCC BAA-2452), MgCl2 1 mM): 12.5 µg/mL (≈ 9.94 µM) | MIC NH4Cl ([3]; E. coli (ATCC BAA-2452), NH4Cl 6 mM): 12.5 µg/mL (≈ 9.94 µM) | MIC MgCl2 ([4]; A. fumigatus (Af-293), MgCl2 1 mM): 12.5 µg/mL (≈ 9.94 µM) | MIC NaCl ([4]; A. fumigatus (Af-293), NaCl 150 mM): 12.5 µg/mL (≈ 9.94 µM) | MIC FBS (25%) ([4]; A. fumigatus (Af-293), fetal bovine serum 25%): 12.5 µg/mL (≈ 9.94 µM) | MIC CaCl2 ([4]; Af-293): 6.2 µg/mL (≈ 4.93 µM) | MIC Control ([4]; Af-293): 6.2 µg/mL (≈ 4.93 µM) | MIC KCl ([4]; Af-293): 6.2 µg/mL (≈ 4.93 µM) | MIC NH4Cl ([4]; Af-293): 6.2 µg/mL (≈ 4.93 µM) | MIC CaCl2 [5]: 6.2 µg/mL (≈ 4.93 µM) | MIC Control [5]: 3.1 µg/mL (≈ 2.47 µM) | MIC KCl [5]: 3.1 µg/mL (≈ 2.47 µM) | MIC MgCl2 [5]: 3.1 µg/mL (≈ 2.47 µM) | MIC NH4Cl [5]: 6.2 µg/mL (≈ 4.93 µM) | MIC NaCl [5]: 3.1 µg/mL (≈ 2.47 µM) | reduction in biofilm mass ([6]; at 2× the MIC): 60–65% | reduction in biofilm mass ([6]; at MIC, vs untreated control): 40–45% | reduction in biofilm mass ([7]; at 2× the MIC): 60–65% | reduction in biofilm mass ([7]; at MIC): 40–45% | reduction in biofilm mass ([8]; at 2× the MIC): 49–56% | reduction in biofilm mass ([8]; at MIC): 31–36% | decrease in biofilm mass ([9]; at 2× the MIC): 60–62% | decrease in biofilm mass ([9]; at MIC): 31–39% | time to virtually eliminate all bacterial cells ([10]; at 4× the MIC): 1 to 2 h | time to virtually eliminate all bacterial cells ([10]; at MIC): 3 to 4 h | time to completely halt growth of nearly all cells ([11]; at 4× the MIC): 2 h | time to completely halt growth of nearly all cells ([11]; at MIC): 4 h | eradication of fungal cells ([12]; at 4× the MIC): near-complete eradication | eradication of fungal cells ([12]; at MIC): Complete eradication was not achieved | eradication of fungal cells ([13]; at 4× the MIC): near-complete eradication | eradication of fungal cells ([13]; at MIC): Complete eradication was not achieved | calcein dye leakage ([14]; 40 min): approximately 20% | calcein dye leakage ([14]; 60 min): ~60% | incubation time to 100% dye leakage ([14]; 50 μg/mL): 60 min | calcein dye leakage [15]: 14.11% | change in MIC after repeated exposure (resistance development) [16]: no signs of resistance development; also recorded: negligible changes in the MIC values | MIC Enterococcus faecalis (ATCC 29212) [17]: 12.5 µg/mL (≈ 9.94 µM) | MIC Enterococcus faecalis (ATCC 51575) [18]: 12.5 µg/mL (≈ 9.94 µM) | MIC Staphylococcus pneumoniae (ATCC 700677) [19]: 12.5 µg/mL (≈ 9.94 µM) | MIC Clostridium difficile (ATCC 700057) [20]: 12.5 µg/mL (≈ 9.94 µM) | MIC Clostridium difficile (NAP1/027) [21]: 6.2 µg/mL (≈ 4.93 µM) | MIC Escherichia coli (ATCC BAA-2452) [22]: 12.5 µg/mL (≈ 9.94 µM) | MIC Acinetobacter baumannii (ATCC BAA1605) [23]: 12.5 µg/mL (≈ 9.94 µM) | MIC Pseudomonas aeruginosa (ATCC BAA-1744) [24]: 12.5 µg/mL (≈ 9.94 µM) | cell viability [25]: > 60% | MIC [26]: 12.5 to 25 µg/mL | MIC [27]: 3.1 to 12.5 µg/mL | viability at 24 h, 100 μg/mL [28]: > 70% | viability at 24 h, 50 μg/mL [29]: 81 to 89% | viability at 24 h, 100 μg/mL [29]: > 70% | viability at 24 h, 250 μg/mL [29]: > 50% | viability at 24 h, 100 μg/mL [30]: > 70% | viability at 24 h, 100 μg/mL [31]: > 70% | remaining at 0.5 h, 75 μM ([32]; human plasma): ~82.4% | remaining at 12 h, 75 μM ([32]; human plasma): ~52.3% | remaining at 24 h, 75 μM ([32]; human plasma): ~44.9% | half-life at 75 μM ([32]; plasma): 13 h

C[C@@H]1[C@H](O)[C@@H](C)/C=C/C=C/C=C/C=C/C=C/C=C/C=C/[C@H](O[C@@H]2O[C@H](C)[C@@H](O)[C@H](N)[C@@H]2O)C[C@@H]2O[C@](O)(C[C@@H](O)C[C@@H](O)[C@H](O)CC[C@@H](O)C[C@@H](O)CC(=O)O[C@H]1C)C[C@H](O)[C@H]2C(=O)O [Amphotericin B, reference compound]
MIC [33]: 0.7 µg/mL (≈ 0.758 µM) | MIC ([4]; read-out: MIC CaCl2): 0.7 µg/mL (≈ 0.758 µM) | MIC ([4]; read-out: MIC Control): 0.7 µg/mL (≈ 0.758 µM) | MIC ([4]; read-out: MIC FBS (25%)): 0.7 µg/mL (≈ 0.758 µM) | MIC ([4]; read-out: MIC KCl): 0.7 µg/mL (≈ 0.758 µM) | MIC ([4]; read-out: MIC MgCl2): 1.5 µg/mL (≈ 1.62 µM) | MIC ([4]; read-out: MIC NH4Cl): 0.7 µg/mL (≈ 0.758 µM) | MIC ([4]; read-out: MIC NaCl): 0.7 µg/mL (≈ 0.758 µM) | fungicidal effect in kill kinetics ([12]; MIC and 4×MIC, compared to 3b and 4b): mild fungicidal effect

Reference: article PMC12207910 (European journal of pharmaceutical sciences : official …, 2024)
